The structures appear in SMILES notation. Active and inactive are the calls of the source. The calls are words filed in the database; no cut-off is given here.

The test system of test [1] is Escherichia coli. The test is described as follows: Induction of atoC transcription in Escherichia coli K-12 BW25113 at 1 mM by beta-galactosidase reporter assay. The format is functional, organism-based. The method, boiled down: (§1)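 BW25113 carrying pCPG6 (atoC-lacZ) grown at 37 °C with vigorous shaking in supplemented M9 minimal medium with ampicillin 100 µg/mL. Overnight cultures were diluted 1:15 into medium containing compound at 1 mM, or at 0, 0.25, 0.5, 1.0, 2.5 and 5 mM. Cells were grown to OD600 0.4–0.7, then harvested, washed twice in M9, and assayed for β-galactosidase. The pMLB1034 vector strain served as negative control. Two independent experiments, two clones each.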

In test [2] the test system is Escherichia coli. The test is described as follows: Repression of atoDAEB transcription in Escherichia coli K-12 BW25113 at 1 mM by beta-galactosidase reporter assay. Type of test: functional, organism-based. The method, boiled down:
(§2)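 BW25113 carrying pCPG5 (atoA-lacZ, atoDAEB promoter) grown at 37 °C in supplemented M9 minimal medium with 1 mM compound. Overnight cultures were diluted 1:15 and grown to OD600 0.4–0.7. Cells were washed twice in M9, then β-galactosidase activity was read. Plasmid pMLB1034 served as negative control.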

Test [3] has as its system Escherichia coli. The test is described as follows: Induction of atoDAEB transcription in Escherichia coli K-12 BW25113 at 1 mM by beta-galactosidase reporter assay. Type of test: functional, organism-based. Summed up:
as §2

A short description of test [4]: Induction of purified His6-tagged cytosolic AtoS autophosphorylation preincubated at 1 mM for 15 mins before […] addition after 30 mins by autoradiography. The method, boiled down: (§3)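 Purified His6-tagged cytoAtoS (7 µM) was preincubated 15 min at room temperature with compound at 1 mM final in 50 mM Tris-HCl pH 7.6, 10 mM MgCl2, 100 mM KCl, 1 mM DTT, 10 mM NaF. Reactions were stopped with SDS loading buffer, resolved on 12% SDS–PAGE and autoradiographed.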

Test [5] relates to Escherichia coli. The test is described as follows: Increase in DnaK protein level in Escherichia coli K-12 BW25113 by Western blot method. The format is functional, organism-based.
For test [6], the system named is Escherichia coli. The test is described as follows: Reduction in AtoS protein level in Escherichia coli K-12 BW25113 at 1 to 5 mM by immunoblot method. Type of test: functional, organism-based. Summed up: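 BW25113/pUC-Az grown in supplemented M9 with various compound concentrations. Half of each dose was added at OD600 0.2 and half at 0.4, and growth continued to OD600 0.9. Total extracts (15 µL) were run on 10% SDS–PAGE and immunostained with anti-AtoC (1:500) or anti-AtoS (1:1000). BW28878 was the negative control.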

In test [7] the test system is Nucleic Acid. The test is described as follows: Activation of atoDAEB promoter activity in Escherichia coli K-12 BW25113 harboring plasmid containing atoA-lacz at 0.1 to 2.5 mM by beta-galactosidase reporter assay in presence of 2.5 mM acetoacetate. Type of test: nucleic-acid assay. The method, boiled down:
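BW25113/pCPG5 (atoA-lacZ) grown in modified M9 mineral medium with no acetoacetate or with 2.5 or 10 mM acetoacetate. Compound was added at 0.1, 0.5, 1.0 or 2.5 mM after 1:15 dilution of overnight cultures. Cells were grown to OD600 0.4–0.7, washed twice in M9 and assayed for β-galactosidase.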

A short description of test [8]: Stimulation of recombinant purified His6-tagged cytosolic AtoS oligomers assessed as reduction in dimeric form at 1 mM using glutaraldehyde by SDS-PAGE analysis. The method, boiled down:
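It was then cross-linked 30 min at 25 °C with 0.1% glutaraldehyde. The reaction was stopped with 2× SDS loading buffer and boiling, run on 8.5% SDS–PAGE and immunoblotted with anti-His (1:500).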

Test [9] has as its system Nucleic Acid. The test is described as follows: Effect on atoDAEB promoter activity in Escherichia coli K-12 BW25113 at 1 to 2.5 mM by beta-galactosidase reporter assay. Type of test: nucleic-acid assay. The method, boiled down:
(§4)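 BW25113 carrying pCPG4 (atoS-lacZ) or pCPG5 (atoA-lacZ), in supplemented M9 at 37 °C. Overnight cultures were diluted 1:15 into medium with compound at 1.0 or 2.5 mM and grown to OD600 0.4–0.7. Cells were harvested, washed twice in M9 and assayed for β-galactosidase. The pMLB1034 strain served as negative control.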

Test [10] has as its system Nucleic Acid. The test is described as follows: Activation of atoC promoter in Escherichia coli K-12 BW25113 by beta-galactosidase reporter assay. Type of test: nucleic-acid assay. The method, boiled down: as §1
Test [11] has as its system Escherichia coli. The test is described as follows: Reduction in AtoS protein level in Escherichia coli K-12 BW25113 grown to OD600 0.5 to 0.6 at 2.5 mM by immunoblot method. Type of test: functional, organism-based. Summed up: (§5)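 BW25113 carrying pUC-Az (atoS, atoC) grown in supplemented M9 with compound at 1.0 or 2.5 mM, added at the start of growth. Cultures were harvested at OD600 0.5–0.6. Whole-cell extracts in SDS loading buffer (15 µL) were boiled and run on SDS–PAGE, then immunoblotted with affinity-purified rabbit polyclonal anti-AtoC or anti-AtoS. BW28878, lacking AtoS/AtoC, was the negative control.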

For test [12], the system named is Escherichia coli. The test is described as follows: Effect on HSP60 protein level in Escherichia coli K-12 BW25113 harboring plasmid containing atoC-lacZ at 0.25 to 5 mM by Western blot method. The format is functional, organism-based.
Test [13] concerns Escherichia coli. The test is described as follows: Effect on AtoS protein level in Escherichia coli K-12 BW25113 grown to OD600 0.5 to 0.6 at 1 mM by immunoblot method. The format is functional, organism-based. Summed up:
as §5

The test system of test [14] is Escherichia coli. The test is described as follows: Reduction in AtoC protein level in Escherichia coli K-12 BW25113 harboring pUC-Az plasmid at 5 mM by immunoblot method.
In test [15] the test system is Nucleic Acid. The test is described as follows: Activation of atoDAEB promoter activity in Escherichia coli K-12 BW25113 harboring plasmid containing atoA-lacz by beta-galactosidase reporter assay in presence of 2.5 mM acetoacetate.
Test [16] deals with Escherichia coli. The test is described as follows: Increase in AtoC protein level in Escherichia coli K-12 BW25113 grown to OD600 0.5 to 0.6 at 1 to 2.5 mM by immunoblot method. The format is functional, organism-based. Summed up: as §5
In test [17] the test system is Nucleic Acid. The test is described as follows: Effect on atoS promoter activity in Escherichia coli K-12 BW25113 at 1 to 2.5 mM by beta-galactosidase reporter assay. The format is nucleic-acid assay. Summed up:
as §4

Test [18] is described as follows: Induction of purified His6-tagged cytosolic AtoS kinase activity preincubated at 1 mM for 15 mins before […] addition after 30 mins by autoradiography. Summed up:
as §3

The test system of test [19] is Escherichia coli. The test is described as follows: Induction of atoC transcription in Escherichia coli K-12 BW25113 by beta-galactosidase reporter assay. Type of test: functional, organism-based. The method, boiled down:
as §1

Test [20] has as its system Escherichia coli. The test is described as follows: Repression of atoC transcription in Escherichia coli K-12 BW25113 at 1 mM by beta-galactosidase reporter assay. The format is functional, organism-based. The method, boiled down: as §1

`Cc1c(C)c2c(c(C)c1Br)NCCO2`: the result (in the test on Escherichia coli [1]; in the test with Escherichia coli [3]; in test [4]) was inactive. Further, the outcome in the test on Escherichia coli [2] was Active.
Take `Cc1c(C)c2c(c(C)c1Cl)NCC(c1ccccc1)O2` (stereo unspecified): the result in the test on Escherichia coli [1] and in the test with Escherichia coli [3] was Active. Also, the outcome in test [4] was inactive.
Turning to `COc1ccc(-c2c(C)c(C)c3c(c2C)NCCO3)cc1`, in the test on Escherichia coli [1], the outcome was Active. In addition, the result in the test with Escherichia coli [3] was inactive.
On to `COc1ccc(C2CNc3c(C)cc(C)c(C)c3O2)cc1` (stereo unspecified), for which the outcome in the test with Escherichia coli [1] and in the test with Escherichia coli [3] was Active. Besides, in test [4], the outcome was inactive.
On to `Cc1cc(C)c2c(c1C)OCCN2`, for which the Activity entry in the test with Escherichia coli [5], in the test on Nucleic Acid [10] and in the test with Escherichia coli [19] was “Dose-dependent effect” each time. The result (with Escherichia coli [6]; in the test on Nucleic Acid [7]; in the test with Escherichia coli [1]; in test [8]; in the test with Escherichia coli [2]; in the test with Escherichia coli [11]) was Active. Moreover, the outcome (in the test with Escherichia coli [14]; in the test on Nucleic Acid [15]; with Escherichia coli [16]; in [18]; in test [4]) was Active. For the same compound, the outcome in the test on Nucleic Acid [9], in the test on Escherichia coli [12], in the test with Escherichia coli [13] and in the test on Nucleic Acid [17] was inactive.
With `COc1ccc(C2COc3c(C)c(C)cc(C)c3N2)cc1` (stereo unspecified), the outcome in the test with Escherichia coli [20] and with Escherichia coli [3] was Active. Further, the outcome in [4] was inactive.
For `Cc1c(C)c2c(c(C)c1Cl)NCCO2`, the outcome in the test with Escherichia coli [2] and in the test on Escherichia coli [20] was Active. Also, the result in test [4] was inactive.
